A word on the half-life: it is how long it takes for the measured level to halve. As usually defined, the clearance is a measure of how efficiently the substance is removed, as volume per time. One may read the bioavailability as the share of a dose that reaches the circulation, judged against a reference dose that is usually intravenous. A word on the IC50: it is the concentration that gives 50% inhibition. For orientation: logD means the decadic logarithm of the distribution of all forms, ionised or not, between an organic phase and buffer at a given pH. What is called AUC is concentration integrated over time.

The record followed here is ChEMBL document CHEMBL2407079, “Potent DGAT1 Inhibitors in the Benzimidazole Class with a Pyridyl-oxy-cyclohexanecarboxylic Acid Moiety” (ACS Med Chem Lett, 2013).

The subject of data set [1] is Rattus norvegicus. The data set can be described thus: Dose normalized AUC in Sprague-Dawley rat at 1 mg/kg, iv and 2 mg/kg, po. Type of data set: ADME, organism-based. Conditions: in vivo. In a few lines: (§1)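 Sprague–Dawley rats; 1 mg/kg iv and 2 mg/kg p.o., both as solutions in EtOH/PEG400/water (10:50:40). Plasma AUC measured for the parent and, where applicable, for the epimerized metabolite formed in vivo.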

A short description of data set [2]: Half life in Sprague-Dawley rat at 1 mg/kg, iv. The format is ADME, organism-based. Details: dose 1 mg/kg, route intravenous. The following applies: in vivo. In a few lines:
(§2)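 Sprague–Dawley rats; intravenous dose of 1 mg/kg given as a solution in EtOH/PEG400/water (10:50:40).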

A short description of data set [3]: Volume of distribution at steady state in Sprague-Dawley rat at 1 mg/kg, iv. The following applies: in vivo, read-out: Vdss. Type of data set: ADME, organism-based. Details: dose 1 mg/kg, route intravenous. In a few lines: as §2
Data set [4] is described as follows: Clearance in Sprague-Dawley rat at 1 mg/kg, iv. Type of data set: ADME, organism-based. Set-up: dose 1 mg/kg, route intravenous. Conditions: in vivo. In outline:
as §2

Data set [5] can be described thus: Bioavailability in Sprague-Dawley rat at 1 mg/kg, iv. Type of data set: ADME, organism-based. The following applies: in vivo. In outline: as §2
A further data set relates to Mus musculus. As to the kind of experiment: Reduction in triglyceride excursion in mouse at 10 mg/kg, po measured at 18 hrs by lipid tolerance test. The format is functional. Set-up: scale not given: the % may be the effect or the level left. In a few lines:
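Mouse lipid tolerance test. Oral dose of 10 mg/kg as a suspension in 0.5% methylcellulose; triglyceride reduction read at 18 h.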

In data set [6] the target is T1, Diacylglycerol O-acyltransferase 1 (Mus musculus, UniProt Q9Z2A7).
T1 sequence (Q9Z2A7 whole entry): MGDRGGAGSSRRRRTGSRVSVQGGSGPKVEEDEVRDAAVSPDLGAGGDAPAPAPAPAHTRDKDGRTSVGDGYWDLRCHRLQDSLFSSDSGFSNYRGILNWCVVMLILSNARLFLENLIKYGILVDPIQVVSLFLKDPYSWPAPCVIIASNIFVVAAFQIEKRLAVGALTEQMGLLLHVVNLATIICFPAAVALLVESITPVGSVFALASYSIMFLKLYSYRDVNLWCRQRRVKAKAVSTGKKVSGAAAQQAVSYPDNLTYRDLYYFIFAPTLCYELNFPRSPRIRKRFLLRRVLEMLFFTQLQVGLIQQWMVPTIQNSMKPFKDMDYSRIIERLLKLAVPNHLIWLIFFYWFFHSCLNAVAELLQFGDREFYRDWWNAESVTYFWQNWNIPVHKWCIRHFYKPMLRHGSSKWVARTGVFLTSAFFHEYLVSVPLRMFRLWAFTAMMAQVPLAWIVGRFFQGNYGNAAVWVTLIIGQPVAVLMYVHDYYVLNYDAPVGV
The data set can be described thus: Inhibition of mouse DGAT1.

Data set [7] is described as follows: Lipophilicity, log D of the compound by HPLC analysis. The format is physicochemical.
In data set [8] the target is T2, Diacylglycerol O-acyltransferase 1 (Homo sapiens, UniProt O75907).
T2 sequence (O75907 whole entry): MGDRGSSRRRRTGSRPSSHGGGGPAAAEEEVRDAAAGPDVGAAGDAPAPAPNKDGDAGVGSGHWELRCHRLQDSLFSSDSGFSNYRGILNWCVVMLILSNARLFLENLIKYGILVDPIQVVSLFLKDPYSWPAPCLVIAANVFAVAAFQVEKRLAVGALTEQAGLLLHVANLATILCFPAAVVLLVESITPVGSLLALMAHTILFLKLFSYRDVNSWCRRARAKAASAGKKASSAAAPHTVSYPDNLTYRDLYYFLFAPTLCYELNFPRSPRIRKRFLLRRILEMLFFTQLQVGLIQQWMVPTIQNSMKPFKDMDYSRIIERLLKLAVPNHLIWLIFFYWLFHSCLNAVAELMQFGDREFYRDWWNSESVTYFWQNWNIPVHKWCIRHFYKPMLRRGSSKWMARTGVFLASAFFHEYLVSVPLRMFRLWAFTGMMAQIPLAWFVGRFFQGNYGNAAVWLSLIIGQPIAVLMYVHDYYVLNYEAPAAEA
As to the kind of experiment: Inhibition of human DGAT1.

Data set [9] relates to Rattus norvegicus. The data set can be described thus: AUC in Sprague-Dawley rat assessed as cis-4-(5-(5-fluoro-1H-benzo[d]imidazol-2-yl)-2,3'-bipyridin-6'-yloxy)cyclohexanecarboxylic acid at 2 mg/kg, po. Type of data set: ADME, organism-based, Plasma. Details: dose 2 mg/kg, route oral. Conditions: in vivo. In outline: as §1
Data set [10] in a line: AUC in Sprague-Dawley rat at 2 mg/kg, po. Set-up: dose 2 mg/kg, route oral. The following applies: plasma. Type of data set: ADME, organism-based. In a few lines:
as §1

The compound `O=C(O)[C@H]1CC[C@@H](Oc2ccc(-c3ccc(-c4nc5ccc(Cl)cc5[nH]4)cn3)cn2)CC1` returned an AUC/dose in the data set with Rattus norvegicus [1] of 2.4 µM·h/mg/kg. The half-life in data set [2] was 3.7 h. Also, the Vd in [3] was 0.34 L/kg. Also, in data set [4], the clearance came to 3 mL/min/kg. In data set [5], this compound registered a bioavailability of 19%. Moreover, in the data set with Mus musculus, the Activity is recorded as 144%. The results for the concentration for half-maximal inhibition (IC50) in data set [6] and in [8] were 3.7 nM and 2.1 nM, respectively. In addition, the logD in data set [7] was 1.42.
Turning to `O=C(O)[C@H]1CC[C@H](Oc2ccc(-c3ccc(-c4nc5ccc(F)cc5[nH]4)cn3)cn2)CC1`, the values for the AUC (in the data set on Rattus norvegicus [9]; in data set [10]) were 0.48 µM·h and 4.47 µM·h, respectively. The same compound showed a half-life in data set [2] of 0.86 h. Further, in [3], the Vd was 0.46 L/kg. In [4], the clearance turned out to be 4.2 mL/min/kg. The compound further displayed a bioavailability in [5] of 24%. The half-maximal inhibitory concentration (IC50) in data set [6] stood at 8.1 nM; in data set [8], 2.5 nM.
